Test results taken from ChEMBL document CHEMBL1139283, “Synthesis and biological activity of 1,4-dihydrobenzothiopyrano[4,3-c]pyrazole derivatives, novel pro-apoptotic mitochondrial targeted agents” (Bioorg Med Chem, 2009).
One block for each compound: values may come before it. Activity calls are given as the source filed them. The rule behind the calls is not given here.

Assays:
[1] = test system: HeLa; assay: Cytotoxicity against human HeLa cells assessed as viable cells at 6 uM after 72 hrs by trypan blue assay in presence of cyclosporin A; assay type: functional; settings: read-out: Activity
Outline: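 HeLa cells seeded, after 24 h pretreated 30 min with 2 μM CsA. Medium renewed, 6 μM agent added, 72 h. Viable cells counted by trypan blue and expressed as percent of control culture cell number.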

[2] = test system: HeLa; assay: Induction of apoptosis in human HeLa cells assessed as non apoptotic cell count at 50 uM treated for 48 hrs before Annexin-V-FITC PI staining by flow cytometry; assay type: functional
Outline: (§1)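 Near-confluent HeLa cells exposed to 50 μM agent for 0, 24 or 48 h at 37 °C. About 5×10^5 cells in binding buffer (10 mM Hepes pH 7.5, 140 mM NaCl, 2.5 mM CaCl2) stained with 1 μg/ml Annexin V-FITC and 1 μg/ml PI, 10 min at room temperature in the dark. Flow cytometry; mean of three independent experiments.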

[3] = test system: HL-60; assay: Cytotoxicity against human HL60 cells after 72 hrs by trypan blue assay; assay type: functional, cell-based; settings: HL-60, 72 h
Outline: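 HL-60 cells kept in RPMI 1640 with 15% heat-inactivated FCS plus antibiotics, 37 °C, 5% CO2. 4×10^4 cells/well seeded, 24 h, then a range of concentrations added to complete medium for 72 h. Cell number counted by trypan blue; IC50 is the concentration giving 50% fewer cells than control cultures.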

[4] = test system: HeLa; assay: Induction of apoptosis in human HeLa cells assessed as dead cell count at 50 uM treated for 48 hrs before Annexin-V-FITC PI staining by flow cytometry; assay type: functional
[5] = test system: HeLa; assay: Induction of apoptosis in human HeLa cells assessed as early stage apoptotic cell count at 50 uM treated for 24 hrs before Annexin-V-FITC PI staining by flow cytometry; assay type: functional; outline: as §1
[6] = species on record: Rattus norvegicus; assay: Induction of apoptosis inducing factor release in rat liver mitochondria at 50 uM by Western blotting in presence of cyclosporin A; assay type: functional
Outline: (§2)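 Rat liver mitochondria (1 mg protein/mL) incubated 15 min at 20 °C in standard medium with 30 μM Ca2+ unless omitted. Agent 50 μM, CsA 1 μM. Supernatant after 13,000 g, 10 min, 4 °C, concentrated and run on SDS-PAGE (15% for cyt c, 10% for AIF). Western blot with anti-cyt c and anti-AIF antibodies.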

[7] = test system: HeLa; assay: Induction of apoptosis in human HeLa cells assessed as dead cell count at 50 uM using Annexin-V-FITC PI stain by flow cytometry; assay type: functional
[8] = species on record: Rattus norvegicus; assay: Induction of cytochrome c release in rat liver mitochondria at 50 uM by Western blotting in presence of cyclosporin A; assay type: functional; outline: as §2
[9] = species on record: Rattus norvegicus; assay: Effect on mitochondrial swelling in rat liver mitochondria assessed as complete collapse of electrical membrane potential at 50 uM in presence of bongkrekic acid; assay type: functional
[10] = test system: HeLa; assay: Induction of apoptosis in human HeLa cells assessed as late stage apoptotic cell count at 50 uM treated for 24 hrs before Annexin-V-FITC PI staining by flow cytometry; assay type: functional; outline: as §1
[11] = species on record: Rattus norvegicus; assay: Effect on mitochondrial swelling in rat liver mitochondria assessed as complete collapse of electrical membrane potential at 50 uM in presence of N-ethylmaleimide; assay type: functional
[12] = test system: HeLa; assay: Induction of apoptosis in human HeLa cells assessed as non apoptotic cell count at 50 uM using Annexin-V-FITC PI stain by flow cytometry; assay type: functional; outline: as §1
[13] = test system: HeLa; assay: Induction of DNA fragmentation in human HeLa cells at 100 uM after 24 hrs; assay type: functional, cell-based
Outline: (§3)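 HeLa cells (5×10^5) grown 24 h at 37 °C, optionally pretreated 30 min at 37 °C with 5 μM CsA. Medium renewed, agent added at 100 μM for 24 h. Extracted DNA in TE buffer run on 0.8% agarose gel in TBE, pH 8.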

[14] = species on record: Rattus norvegicus; assay: Decrease in mitochondrial sulfydryl groups in rat liver mitochondria at 50 uM in presence of Ca2+; assay type: functional
Outline: (§4)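 Rat liver mitochondria (1 mg protein/mL) at 20 °C in 250 mM sucrose, 10 mM Hepes pH 7.4, 5 mM succinate, 1.25 μM rotenone with 30 μM Ca2+ unless omitted. Agent 50 μM; DTE 2 mM where present. Protein thiol oxidation measured; mean ± SD of four independent experiments.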

[15] = species on record: Rattus norvegicus; assay: Effect on mitochondrial swelling in rat liver mitochondria assessed as complete collapse of electrical membrane potential at 50 uM in presence of Ca2+; assay type: functional
[16] = species on record: Rattus norvegicus; assay: Effect on mitochondrial swelling in rat liver mitochondria assessed as complete collapse of electrical membrane potential at 50 uM in presence of cyclosporin A; assay type: functional
[17] = test system: HeLa; assay: Induction of DNA fragmentation in human HeLa cells at 100 uM after 24 hrs in presence of cyclosporin A; assay type: functional, cell-based; outline: as §3
[18] = species on record: Rattus norvegicus; assay: Effect on mitochondrial swelling in rat liver mitochondria assessed as complete collapse of electrical membrane potential at 50 uM in presence of ADP; assay type: functional
[19] = species on record: Rattus norvegicus; assay: Induction of apoptosis inducing factor release in rat liver mitochondria at 50 uM by Western blotting in presence of Ca2+; assay type: functional; outline: as §2
[20] = test system: HeLa; assay: Induction of apoptosis in human HeLa cells assessed as early stage apoptotic cell count at 50 uM treated for 48 hrs before Annexin-V-FITC PI staining by flow cytometry; assay type: functional; outline: as §1
[21] = species on record: Rattus norvegicus; assay: Induction of cytochrome c release in rat liver mitochondria at 50 uM by Western blotting in presence of Ca2+; assay type: functional; outline: as §2
[22] = species on record: Rattus norvegicus; assay: Decrease in mitochondrial sulfydryl groups in rat liver mitochondria at 50 uM in presence of DTE; assay type: functional; outline: as §4
[23] = species on record: Rattus norvegicus; assay: Effect on mitochondrial swelling in rat liver mitochondria assessed as complete collapse of electrical membrane potential at 50 uM; assay type: functional
[24] = test system: HeLa; assay: Induction of apoptosis in human HeLa cells assessed as dead cell count at 50 uM treated for 24 hrs before Annexin-V-FITC PI staining by flow cytometry; assay type: functional
[25] = test system: HeLa; assay: Cytotoxicity against human HeLa cells after 72 hrs by trypan blue assay; assay type: functional, cell-based
Outline: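 HeLa cells kept in Ham's F-12 with 10% heat-inactivated FCS plus antibiotics, 37 °C, 5% CO2. 4×10^4 cells/well seeded, 24 h, medium renewed, then a range of concentrations added for 72 h. Viability by trypan blue; IC50 is the concentration giving 50% fewer cells than control.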

[26] = test system: HeLa; assay: Induction of apoptosis in human HeLa cells assessed as non apoptotic cell count at 50 uM treated for 24 hrs before Annexin-V-FITC PI staining by flow cytometry; assay type: functional; outline: as §1
[27] = test system: HeLa; assay: Induction of apoptosis in human HeLa cells assessed as late stage apoptotic cell count at 50 uM using Annexin-V-FITC PI stain by flow cytometry; assay type: functional; outline: as §1
[28] = test system: Salmonidae; assay: Binding affinity to Salmon testes DNA assessed as drug-DNA complex formation by linear flow dichroism method
Outline: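 Salmon testes DNA at 1.6×10^-3 M in ETN buffer (10 mM Tris, 10 mM NaCl, 1 mM EDTA, pH 7). DNA concentration set from extinction coefficient 6600 M(p)-1 cm-1 at 260 nm. Linear dichroism spectra recorded at 25 °C at [drug]/[DNA] = 0.00 and 0.08.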

[29] = test system: HeLa; assay: Induction of mitochondrial membrane depolarization in human HeLa cells at 50 uM after 24 hrs by FL2 staining; assay type: functional
Outline: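 Near-confluent HeLa cells given 50 μM agent in DMSO for 24 h at 37 °C; JC-1 added at […] final for the last 10 min. Positive control 20 μM H2O2 for 24 h. After cold PBS wash, flow cytometry with 488 nm excitation; monomers at 530 nm, aggregates (FL2) at 585/650 nm. At least 10,000 events; one of four experiments.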

[30] = test system: HeLa; assay: Induction of apoptosis in human HeLa cells assessed as early stage apoptotic cell count at 50 uM using Annexin-V-FITC PI stain by flow cytometry; assay type: functional; outline: as §1
[31] = species on record: Rattus norvegicus; assay: Decrease in mitochondrial sulfydryl groups in rat liver mitochondria at 50 uM; assay type: functional; set-up: scale not given: the % may be the effect or the level left; outline: as §4
[32] = species on record: Rattus norvegicus; assay: Increase in hydrogen peroxide production in rat liver mitochondria assessed per mg of protein at 50 uM in presence of CA2+; assay type: functional
Outline: (§5)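 Rat liver mitochondria, 1 mg protein/mL, 20 °C, standard succinate/rotenone medium pH 7.4 with 30 μM Ca2+ unless omitted. Agent 50 μM. H2O2 measured fluorometrically by the scopoletin method, expressed per mg protein; mean ± SD of four independent experiments.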

[33] = test system: HeLa; assay: Induction of apoptosis in human HeLa cells assessed as late stage apoptotic cell count at 50 uM treated for 48 hrs before Annexin-V-FITC PI staining by flow cytometry; assay type: functional; outline: as §1
[34] = species on record: Rattus norvegicus; assay: Increase in hydrogen peroxide production in rat liver mitochondria assessed per mg of protein at 50 uM; assay type: functional; outline: as §5

SMILES: COc1ccc2c(c1)SCc1cnn(-c3ccc(Cl)cc3)c1-2
viability at 6 µM [1]: 64% | Activity [2]: 40.9% | IC50 [3]: 3.8 µM | Activity [4]: 11.6% | Activity [5]: 19.7% | Activity [6]: inactive | Activity [7]: 0.6% | Activity [8]: inactive | Activity [9]: inactive | Activity [10]: 28.2% | Activity [11]: inactive | Activity [12]: 93.4% | Activity [13]: Active | Activity [14]: 2 | Activity [15]: Active | Activity [16]: inactive | Activity [17]: inactive | Activity [18]: inactive | Activity [19]: Active | Activity [20]: 8.5% | Activity [21]: Active | Activity [22]: Active | Activity [23]: inactive | Activity [24]: 5.4% | IC50 [25]: 6.7 µM | Activity [26]: 46.7% | Activity [27]: 1.2% | Activity [28]: inactive | Activity [29]: 39.4% | Activity [30]: 4.8% | Activity [31]: 20% | Activity [32]: 0.55 nmol | Activity [33]: 39% | Activity [34]: 0.25 nmol

Activity [28]: inactive
SMILES: COc1ccc2c(c1)SCc1cnn(-c3ccccc3)c1-2
IC50 [3]: 12.5 µM | IC50 [25]: 17.2 µM

SMILES: COc1ccc2c(c1)SCc1cn(-c3ccc(Cl)cc3)nc1-2
IC50 [3]: > 20 µM | IC50 [25]: > 20 µM

SMILES: COc1ccc(-n2cc3c(n2)-c2ccc(OC)cc2SC3)cc1
IC50 [3]: > 20 µM | IC50 [25]: > 20 µM

SMILES: COc1ccc2c(c1)SCc1cn(-c3ccccc3)nc1-2
IC50 [3]: > 20 µM | IC50 [25]: > 20 µM

SMILES: COc1ccc2c(c1)SCc1cnc(-c3ccccc3)nc1-2
IC50 [3]: 7.15 µM
